Cav32 inh – Cav3.2 calcium influx blockers – cell-based, Fluo-4 calcium fluorescence, FDSS, MLSMR library, primary screen; B-score at 10 µM; Voltage-dependent T-type calcium channel subunit alpha-1H (Homo sapiens), O95180; Cav3.2-expressing cells; active compounds read low; 4% of 100,000 active;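 active = single-dose well whose peak fluorescence ratio is a statistical outlier from its plate by either plate-standardised score or position-corrected B-score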
hDAT+cocaine – changed hDAT dopamine uptake under cocaine IC80, either direction, primary screen, cocaine antagonist project, cell-based, LLC-PK1 hDAT, [14C]-dopamine uptake, MLSMR | 1.3% of 110,000 active | Sodium-dependent dopamine transporter (Homo sapiens), Q01959 | LLC-PK1 hDAT cells, [14C]-dopamine uptake with cocaine IC80; actives deviate in either direction | B-score at 10 µM | AID 449768, 2010;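 active = Z score or B-score, a plate-position-corrected score, falls beyond the plate's 99.7% confidence bounds, in either direction; inactive = both scores lie inside the 99.7% bounds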;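 also: scored against the spread of the other compound wells on the same plate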
EphB4 antag – EphB4-ephrin-B2 interaction antagonists, primary screen, biochemical, TNYL-RAW peptide probe, fluorescence polarization. Ephrin type-B receptor 4 (Homo sapiens), P54760. EphB4 LBD / TNYL-RAW-Alexa532 peptide. inhibition, % at 7 µM. 0.15% of 97,000 active;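 active = inhibition above the screen-wide mean inhibition plus 3 SD, cut at about 15% in these data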;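 also: 0% = DMSO wells and 100% = excess unlabeled TNYL-RAW peptide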
Target sequence (P54760 whole entry, looked up, the tested form may be a part): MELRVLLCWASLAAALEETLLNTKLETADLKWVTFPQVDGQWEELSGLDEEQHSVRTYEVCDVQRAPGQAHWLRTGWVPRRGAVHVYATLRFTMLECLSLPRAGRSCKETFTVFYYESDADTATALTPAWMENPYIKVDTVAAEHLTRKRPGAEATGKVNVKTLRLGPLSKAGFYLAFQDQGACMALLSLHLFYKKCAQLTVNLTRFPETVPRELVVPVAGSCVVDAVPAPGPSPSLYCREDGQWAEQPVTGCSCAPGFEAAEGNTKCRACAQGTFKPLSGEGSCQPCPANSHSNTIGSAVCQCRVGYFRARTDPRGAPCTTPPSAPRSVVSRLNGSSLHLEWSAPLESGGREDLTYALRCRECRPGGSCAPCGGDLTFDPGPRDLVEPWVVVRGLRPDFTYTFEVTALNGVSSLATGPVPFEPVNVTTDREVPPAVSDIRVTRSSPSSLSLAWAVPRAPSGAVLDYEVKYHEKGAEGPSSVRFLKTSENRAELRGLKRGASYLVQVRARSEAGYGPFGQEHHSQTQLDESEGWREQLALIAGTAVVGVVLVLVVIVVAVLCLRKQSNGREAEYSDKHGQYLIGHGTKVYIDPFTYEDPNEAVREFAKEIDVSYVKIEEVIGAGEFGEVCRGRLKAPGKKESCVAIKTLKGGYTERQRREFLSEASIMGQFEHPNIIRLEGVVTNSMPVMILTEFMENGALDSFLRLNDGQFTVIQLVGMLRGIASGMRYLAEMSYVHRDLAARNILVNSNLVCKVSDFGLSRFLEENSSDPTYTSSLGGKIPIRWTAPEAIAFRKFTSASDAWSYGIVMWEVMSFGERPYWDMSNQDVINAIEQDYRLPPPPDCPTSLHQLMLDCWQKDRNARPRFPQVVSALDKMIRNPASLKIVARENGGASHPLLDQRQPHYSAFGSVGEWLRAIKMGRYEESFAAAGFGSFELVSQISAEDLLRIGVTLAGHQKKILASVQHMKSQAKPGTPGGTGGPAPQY
HIV Rev-RRE inh – HIV-1 Rev-RRE binding inhibitors, primary screen, biochemical, FRET, protein-RNA interaction | P05866 | Rev peptide-RRE RNA binding | inhibition, % at 8 µM | 0.79% of 97,000 active | AID 704, 2007;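 active = inhibition above the screen-wide mean plus 3 SD, cut at about 35% in these data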;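 also: 0% = median DMSO wells and 100% = median Neomycin B control wells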
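Test system – labelled RRE RNA duplex and labelled Rev peptide · Reagent – labelled Rev peptide · Doses – one concentration, 8 µM nominal · Incubation – 5 + 15 min at 25 °C · Signal – FRET fluorescence readout · Read-out basis – % inhibition of FRET ratio versus controls · Control set – DMSO wells as 0% and neomycin B wells as 100% inhibition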
Numbers without * were called inactive; [ ] = dose if it differs, or a comment. Only some compounds are listed: those with a hit (about 5.4% of all), similar ones and a draw of the others.

For COc1ccc(-c2onc3ccc(Cl)cc23)cc1OC the results were EphB4 antag 1 and HIV Rev-RRE inh 2.
`CC1CCc2nc(NC(=O)CN3CCN(c4ccc(F)cc4)CC3)sc2C1` (stereo unspecified) gave Cav32 inh -5*, hDAT+cocaine 2.5, EphB4 antag 6 and HIV Rev-RRE inh 9.
CC(=O)c1c(O)cc(O)c(C(C)=O)c1O was read as Cav32 inh -5.4* and hDAT+cocaine -0.18.
For COCCCn1c(SCc2cccc(C(F)(F)F)c2)nc2cc(OC)c(OC)cc2c1=N the results were Cav32 inh -0.56, hDAT+cocaine 1.1, EphB4 antag -2 and HIV Rev-RRE inh 11.
`O=C(CSc1nnc(C2COc3ccccc3O2)o1)N1CCCc2ccccc21` (stereo unspecified) gave Cav32 inh -10*, hDAT+cocaine 0.73, EphB4 antag -2 and HIV Rev-RRE inh 2.
For COc1ccccc1N(C(=O)NCc1ccccc1)C1=NCC(C)S1 (stereo unspecified) the results were Cav32 inh -4.7*, hDAT+cocaine -1.1, EphB4 antag 6 and HIV Rev-RRE inh 9.
For Cc1ccn2c(C(=O)N/N=C\c3ccccc3[N+](=O)[O-])c(C)nc2c1 the results were Cav32 inh 0.069, hDAT+cocaine -0.47, EphB4 antag 0 and HIV Rev-RRE inh 6.
For CC(C)(C)c1ccc(C2(C)NC(=O)N(CC(=O)Nc3ccc4c(c3)OCO4)C2=O)cc1 (stereo unspecified) the results were Cav32 inh -5.6*, hDAT+cocaine -0.46, EphB4 antag -2 and HIV Rev-RRE inh 6.
For Cc1cccc2cc(CN(Cc3ccc(F)cc3)C(=O)N(C)C)c3nnnn3c12 the results were Cav32 inh -6.1*, hDAT+cocaine -1.2, EphB4 antag 5 and HIV Rev-RRE inh 11.
Screening COc1ccc(S(=O)(=O)N(CCc2ccccc2)CC(=O)O)cc1 returned Cav32 inh 0.51, hDAT+cocaine -0.2, EphB4 antag -8 and HIV Rev-RRE inh 6.
For CCNS(=O)(=O)c1ccc(S(=O)(=O)N(Cc2ccccn2)C2CCCCC2)cc1 the results were Cav32 inh -0.81, hDAT+cocaine 0.0041, EphB4 antag -7 and HIV Rev-RRE inh 12.
`COc1cccc(CN(C(=O)Cc2c[nH]c3ccccc23)C(C(=O)NC2CCCCC2)c2cccs2)c1` (stereo unspecified) gave Cav32 inh -6.6*, hDAT+cocaine 0.058, EphB4 antag 3 and HIV Rev-RRE inh 3.
Screening CCOc1ncccc1C(=O)Nc1ccccc1C(=O)NCc1ccc2c(c1)OCO2 returned Cav32 inh 0.34 and hDAT+cocaine 0.96.
Screening Cc1ccc(C(=C2C3C=CC2C2C(=O)NC(=O)C32)c2ccc(C)cc2)cc1 (stereo unspecified) returned Cav32 inh 0.1, hDAT+cocaine 0.21, EphB4 antag 5 and HIV Rev-RRE inh 7.
`Cc1cc(O)c(C(C)C)cc1NC(=O)c1ccc(Cl)cc1` gave Cav32 inh -6.3*, hDAT+cocaine -0.047, EphB4 antag -11 and HIV Rev-RRE inh 1.
For CCCn1c(C)cc(=O)c2cc(NC(=O)c3cnccn3)ccc21 the results were Cav32 inh 0.13, hDAT+cocaine 1.3, EphB4 antag 4 and HIV Rev-RRE inh 8.
`CC(C)NC(=O)c1sc2nc3c(c(-c4cccs4)c2c1N)CN(C)CC3` gave Cav32 inh -0.67, hDAT+cocaine -2, EphB4 antag -3 and HIV Rev-RRE inh 15.
`O=S(=O)(NCc1csc(-c2cccnc2)n1)c1ccc(Cl)s1` gave Cav32 inh -0.11, hDAT+cocaine -0.075, EphB4 antag 4 and HIV Rev-RRE inh 12.
CCOc1ccccc1N1CCN(c2nc3ccccc3nc2C(C#N)C(=O)OC)CC1 (stereo unspecified) was read as Cav32 inh -7.6*, hDAT+cocaine -1.7, EphB4 antag -1 and HIV Rev-RRE inh 13.
`O=[n+]1c2c(n([O-])c3cc(F)c(N4CCCC4)cc31)CCCC2` gave Cav32 inh -7.3*, hDAT+cocaine -1.7, EphB4 antag -2 and HIV Rev-RRE inh 79*[fluorescence artefact?].

Screens: PubChem, several laboratories
